Laboratory results reported in ChEMBL document CHEMBL2413007, “Synthesis of polysubstituted benzofuran derivatives as novel inhibitors of parasitic growth” (Bioorg Med Chem, 2013).

What was measured:
[1] = test system: Trypanosoma brucei gambiense; assay: Antitrypanosomal activity against Trypanosoma brucei gambiense Feo bloodstream form after 72 hrs by fluorescence assay; type: functional, organism-based
How it was run: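 Bloodstream forms of strain Feo grown in HMI9 with 10% FCS, 37 °C, 5% CO₂. Log-phase cells harvested by centrifugation (3000g) and used at once, seeded at 3 × 10⁴ cells/ml. Inhibitor concentration series, final DMSO ≤1%. Resazurin added after 72 h (final 45 µM), fluorescence (ex 530/em 590 nm) read 4 h later. Inhibition relative to untreated parasites; triplicates, experiment repeated twice.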

[2] = test system: Plasmodium falciparum; assay: Antiplasmodial activity against erythrocytic stages of chloroquine-resistant Plasmodium falciparum FcB1/Columbia incubated for 24 hrs followed by [3H]-hypoxanthine addition measured after 24 hrs by liquid scintillation spectrometry; type: functional, organism-based
How it was run: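 Asynchronous FcB1/Colombia cultured on human erythrocytes in RPMI 1640 + 8% heat-inactivated human serum, 37 °C, 3% CO₂/6% O₂/91% N₂. DMSO stocks 10 mM, two-fold serial dilutions; 1% parasitaemia, 1% final haematocrit. 24 h drug exposure, then 0.5 µCi [³H]-hypoxanthine per well, 24 h more; freeze-thaw, filter harvest, scintillation counting versus untreated same-plate control. IC50 from concentration–response curve; mean ± SD of several independent experiments; chloroquine control.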

SMILES | IC50 [1] | IC50 [2]
COc1ccc(-c2oc3ccccc3c2C(=O)c2ccccc2)cc1 | 21.2 µM | > 50 µM
COc1ccc(-c2oc3ccccc3c2C(=O)c2ccc([N+](=O)[O-])cc2)cc1 | > 50 µM | > 50 µM
COc1ccc(-c2oc3ccccc3c2C(=O)c2c(O)cc(OC)cc2OC)cc1 | 6.7 µM | > 25 µM
O=C(c1ccccc1)c1c(C2CC2)oc2ccccc12 | 20.9 µM | > 50 µM
O=C(c1ccccc1)c1c(-c2ccccc2)oc2ccccc12 | 15.5 µM | > 50 µM
O=C(c1ccc([N+](=O)[O-])cc1)c1c(-c2ccccc2)oc2ccccc12 | > 50 µM | > 50 µM
COc1ccc(-c2oc3cccc(O)c3c2C(=O)c2ccccc2)cc1 | 6.5 µM | > 25 µM
COc1ccc(C(=O)c2c(-c3ccc(OC)cc3)oc3cccc(O)c23)cc1 | 7.7 µM | > 25 µM
COc1ccc(-c2oc3cccc(O)c3c2C(=O)c2cccc3ccccc23)cc1 | 4.2 µM | > 50 µM
CCOc1ccc2ccccc2c1C(=O)c1c(-c2ccc(OC)cc2)oc2cccc(O)c12 | 1.5 µM | > 25 µM
COc1ccc(C(=O)c2c(C3CC3)oc3cccc(O)c23)cc1 | 3.7 µM | > 50 µM
O=C(c1cccc2ccccc12)c1c(C2CC2)oc2cccc(O)c12 | 4.6 µM | > 50 µM
CCOc1ccc2ccccc2c1C(=O)c1c(C2CC2)oc2cccc(O)c12 | 2 µM | > 25 µM
COc1ccc(-c2oc3cccc(OC)c3c2C(=O)c2ccccc2)cc1 | 11.8 µM | > 50 µM
COc1ccc(C(=O)c2c(-c3ccc(OC)cc3)oc3cccc(OC)c23)cc1 | 8.3 µM | > 25 µM
COc1ccc(-c2oc3cccc(OC)c3c2C(=O)c2cccc3ccccc23)cc1 | 12.4 µM | > 50 µM
COc1ccc(-c2oc3cccc(OC)c3c2C(=O)c2ccc(Cl)cc2)cc1 | 5.5 µM | > 50 µM
COc1ccc(-c2oc3cccc(OC)c3c2C(=O)c2ccc(OC(=O)C(C)(C)C)c(OC)c2)cc1 | 8.4 µM | > 50 µM
COc1ccc(-c2oc3cccc(OC)c3c2C(=O)c2c(OC)cc(OC)cc2OC)cc1 | > 50 µM | > 50 µM
COc1ccc(-c2cc3c(OC(=O)c4ccccc4)cccc3o2)cc1 | 3.2 µM | > 25 µM

SMILES | IC50 [1] | IC50 [2]
COc1ccc(C(=O)Oc2cccc3oc(-c4ccc(OC)cc4)cc23)cc1 | 1.8 µM | 11.2 µM
COc1ccc(-c2cc3c(OC(=O)c4c(O)cc(OC)cc4OC)cccc3o2)cc1 | > 50 µM | 7.9 µM
COc1ccc(-c2cc3c(OC(=O)c4cccc5ccccc45)cccc3o2)cc1 | 14.9 µM | > 50 µM
CCOc1ccc2ccccc2c1C(=O)Oc1cccc2oc(-c3ccc(OC)cc3)cc12 | 7.7 µM | > 50 µM
COc1ccc(-c2cc3c(OC(=O)c4ccc(Cl)cc4)cccc3o2)cc1 | 1.5 µM | > 25 µM
COc1ccc(-c2cc3c(OC(=O)c4ccc([N+](=O)[O-])cc4)cccc3o2)cc1 | 1.7 µM | > 50 µM
O=C(Oc1cccc2oc(C3CC3)cc12)c1ccccc1 | 14.7 µM | > 50 µM
COc1ccc(C(=O)Oc2cccc3oc(C4CC4)cc23)cc1 | 2.7 µM | > 50 µM
O=C(Oc1cccc2oc(C3CC3)cc12)c1cccc2ccccc12 | 12.6 µM | > 50 µM
CCOc1ccc2ccccc2c1C(=O)Oc1cccc2oc(C3CC3)cc12 | 6.4 µM | > 25 µM
O=C(Oc1cccc2oc(C3CC3)cc12)c1ccc(Cl)cc1 | 7.1 µM | > 50 µM
O=C(Oc1cccc2oc(C3CC3)cc12)c1ccc([N+](=O)[O-])cc1 | 12.2 µM | > 50 µM
O=C(Oc1cccc2oc(-c3ccccc3)cc12)c1ccccc1 | 14 µM | > 25 µM
COc1ccc(C(=O)Oc2cccc3oc(-c4ccccc4)cc23)cc1 | 1.7 µM | > 25 µM
O=C(Oc1cccc2oc(-c3ccccc3)cc12)c1cccc2ccccc12 | 21.3 µM | > 25 µM
CCOc1ccc2ccccc2c1C(=O)Oc1cccc2oc(-c3ccccc3)cc12 | 6.7 µM | > 50 µM
O=C(Oc1cccc2oc(-c3ccccc3)cc12)c1ccc(Cl)cc1 | 1.6 µM | > 25 µM
O=C(Oc1cccc2oc(-c3ccccc3)cc12)c1ccc([N+](=O)[O-])cc1 | 1.8 µM | > 25 µM
Cc1cc(C)cc(-c2cc3c(OC(=O)c4ccccc4)cccc3o2)c1 | 2 µM | 6 µM
N=C(N)c1ccc(OCCCCCOc2ccc(C(=N)N)cc2)cc1 [PENTAMIDINE] | 0.011 µM | –
